High-throughput results from PubChem.
NPY-Y2 PAM-ag = human NPY-Y2 potentiation or agonism, primary screen; P49146; cells expressing NPY-Y2, potentiator/agonist read-out; activation, % at 3.6 µM; actives 0.45% (n = 220,000); AID 1359; in the data active = activation above about 27%;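 note: cells stimulated with NPY near EC25 plus isoproterenol at EC100; 0% = vehicle plus submaximal agonist and 100% = vehicle plus saturating agonist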
NPY-Y1 PAM-ag = human NPY-Y1 potentiation or agonism, primary screen. P25929. NPY-Y1 expressing cells, potentiator/agonist activation. activation, % at 3.6 µM. AID 1304. actives 0.37% (n = 220,000); in the data active = activation above about 33%, passing the limit was not always enough;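 note: cells stimulated with NPY at EC10 then isoproterenol at EC100; 0% = low agonist plus stimulus and 100% = saturating agonist plus stimulus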
Target sequence (P25929 whole entry, looked up): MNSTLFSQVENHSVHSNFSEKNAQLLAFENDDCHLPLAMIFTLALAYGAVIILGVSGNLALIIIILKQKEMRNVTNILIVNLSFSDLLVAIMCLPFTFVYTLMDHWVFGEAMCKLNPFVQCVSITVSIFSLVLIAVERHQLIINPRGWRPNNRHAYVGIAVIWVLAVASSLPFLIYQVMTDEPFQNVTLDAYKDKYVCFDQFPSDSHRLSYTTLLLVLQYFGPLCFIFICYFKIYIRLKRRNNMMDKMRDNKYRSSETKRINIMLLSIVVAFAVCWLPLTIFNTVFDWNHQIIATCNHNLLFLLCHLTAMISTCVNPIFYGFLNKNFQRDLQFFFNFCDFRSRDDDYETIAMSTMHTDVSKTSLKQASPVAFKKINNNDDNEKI
S1P4 ag = human S1P4 receptor agonism; S1P4-expressing cell line, agonist reporter assay; activation, % at 4.98 µM; actives 0.35% (n = 220,000); AID 1509; in the data active = activation above about 11%;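 note: 0% = DMSO vehicle and 100% = reference agonist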
NPY Y1 blocker = NPY-Y1 (human) receptor antagonism; P25929; HEK293-CNG Y1 cells, membrane potential fluorescence; NPY at EC95, then isoproterenol; inhibition, % at 3.6 µM; actives 1% (n = 200,000); AID 1040;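 active = inhibition above the campaign mean inhibition of all tested compounds plus 3 SD, cut at about 20% in these data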;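 note: 0% = DMSO wells given NPY plus isoproterenol and 100% = isoproterenol alone without NPY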
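Test system – HEK293 Y1/CNG channel cell line · Also added – NPY agonist 25 nM, then isoproterenol 1 µM plus Ro 20-1724 25 µM · Compound dosing – one concentration, 3.6 µM, in 0.4% DMSO · Schedule – compound incubation 1 h at room temperature, readout 45 min post-stimulation · Technique – fluorescence, membrane potential probe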
NPY Y2 blocker = antagonists of human neuropeptide Y receptor Y2; AID 793; NPY-Y2 expressing cells, antagonist mode; P49146; actives 0.99% (n = 140,000); inhibition, % at 2.7 µM; in the data active = inhibition above about 17%;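 note: 0% = vehicle with agonist challenge and 100% = reference antagonist with challenge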
S1P4 antagonist = blocks the human S1P4 receptor | O95977 | S1P4-expressing cells, antagonist mode, reporter read-out | inhibition, % at 4.98 µM | actives 0.26% (n = 220,000); in the data active = inhibition above about 29%;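 note: 0% = wells stimulated with agonist and 100% = vehicle wells without agonist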
NPY1 antag ctr = counter-screen for NPY-Y2 antagonists: human NPY-Y1 antagonism; shares compounds with NPY Y2 blocker; cell-based NPY-Y1 antagonism counterscreen; inhibition, % at 3.6 µM; actives 19% (n = 710); AID 1256; in the data active = inhibition above about 20%;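 note: cells challenged with NPY then isoproterenol with cAMP sensed through a CNG channel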
NPY2 antag conf = human NPY-Y2 antagonism, confirmation; shares compounds with NPY Y2 blocker; inhibition, % at 2.8 µM; HEK293 NPY-Y2 CNG channel, membrane potential fluorescence; AID 1257; actives 32% (n = 710);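 active = mean inhibition of triplicate wells above the hit cutoff set in the primary screen, cut at about 17% in these data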;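 note: 0% = DMSO with NPY challenge and 100% = BIIE0246 high control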
* marks the source's active call; other numbers are inactive results; x = no result shown; ! = a repeat was not active. An excerpt weighted towards active compounds, which were near 2.4% of everything screened.

SMILES	NPY-Y2 PAM-ag	NPY-Y1 PAM-ag	S1P4 ag	NPY Y1 blocker	NPY Y2 blocker	S1P4 antagonist	NPY1 antag ctr	NPY2 antag conf
COC(=O)c1ccccc1NC(=O)c1ccc(COc2ccc3c(c2)CCC3)cc1	5.0	-11.2	0.4	0.2	9.4	-3.7	x	x
COCCNC(=O)CCCn1c(=O)c2cc(OC)c(OC)cc2n(CC(=O)Nc2ccc(F)cc2)c1=O	3.5	8.2	-0.6	-1.7	x	8.5	x	x
CCOC(=O)c1c(C)oc2ccc(NS(=O)(=O)c3ccc4c5c(cccc35)C(=O)N4)cc12	-14.4	-44.8	0.4	10.2	26.5*	-22.7	5.4	13.8
Cc1c(C(=O)Nc2nc3ccccc3[nH]2)oc2ccc(Br)cc12	-19.4	-6.1	1.7	-0.9	19.0*	-6.6	11.6	13.6
Cc1nc2ccc(F)cc2cc1C(=O)Nc1ccc(Cl)c(Cl)c1	-12.3	-3.1	2.7	5.8	23.1*	-23.6	13.8	31.4*
CSc1ccc(Cl)c(C(=O)NCCOc2cc(C)ccc2C(C)C)c1	-35.8	-15.6	-2.7	0.4	17.1*	4.5	5.5	7.0
O=C(Nc1cccc(S(=O)(=O)N2CCCCC2)c1)c1ccc2ccccc2n1	-9.4	-9.4	1.3	8.5	19.7*	-1.7	10.5	12.7
C/C(=N\NC(=O)c1ccc(COc2ccccc2)cc1)c1ccncc1	-18.8	7.1	2.1	-0.5	x	-9.1	x	x
Cc1ccccc1OCC(O)Cn1c(=N)n(CCN2CCOCC2)c2ccccc21 (centres undefined)	-1.9	-16.1	3.5	30.0*!	28.4*	12.9	10.3	6.7
CCCc1nn2c(N)c(/C=C3\C=Nc4ccccc43)c(=O)nc2s1	11.2	10.9	0.7	-0.9	4.6	-21.5	x	x
COc1ccc(C2Nc3ccccc3C(=O)N2Cc2ccco2)cc1COc1ccccc1F (centres undefined)	-13.4	-11.9	0.5	18.6	25.0*	11.0	6.3	11.1
O=C1c2ccccc2C(=O)N1CCCCN(C(=O)c1cc([N+](=O)[O-])cc([N+](=O)[O-])c1)c1ccc(Cl)cc1	-10.8	-4.2	-0.3	3.6	0.4	-23.0	x	x
COCCCNC(=O)c1ccccc1-c1cc(C)no1	7.8	-7.7	-0.4	x	x	14.7	x	x
O=C(CSc1nnc(SCc2ccccc2)s1)N/N=C/c1c(Cl)cccc1Cl	-11.5	-19.6	1.2	1.6	25.9*	-11.3	13.4	15.7
COc1ccc(S(=O)(=O)N2CCC(CN3C(=O)c4cccc5cccc(c45)C3=O)CC2)cc1	-5.2	-47.7	-1.2	6.2	23.2*	-12.1	7.7	15.0
c1ccc(-c2c(-c3ccccc3)n(Cc3ccco3)c3ncnc(NCCCn4ccnc4)c23)cc1	-27.4	-55.3	1.7	13.4	29.4*	-3.7	9.8	11.7
Cc1c(NC(=O)c2ccc(COc3ccc4ccccc4c3)o2)c(=O)n(-c2ccccc2)n1C	-4.3	-10.6	-0.3	8.0	18.1*	-13.8	14.5	8.9
CCOc1ccc(Oc2c(/C=N/NC(C)=O)c(C)nn2-c2ccccc2)cc1	-11.0	-55.8	3.4	11.5	31.9*	-5.4	15.7	30.9*
CCCOc1cc(N(CC)CC)ccc1/C=C(/C#N)c1nc2ccc(C)cc2[nH]1	27.3	24.8	-1.9	2.2	1.6	3.0	x	x
Cc1ccc(NC(=O)c2c(C(F)(F)F)nn(C)c2SCc2ccc(Cl)cc2)cc1C	-14.2	-16.6	-0.2	17.8	17.2*	1.6	12.7	9.7
COc1ccc2c(c1OC)C(=O)OC2Nc1ccccn1 (centres undefined)	4.4	-14.1	-0.9	5.5	-0.4	-3.4	x	x
CN(C(=O)CSc1nc(N)c2c3c(sc2n1)CSC(C)(C)C3)c1ccccc1	-4.3	7.5	2.0	3.3	9.8	-14.2	x	x
Cc1nc(-n2ncc(C#N)c2N)c2c3c(sc2n1)CCC3	-1.5	-4.8	-2.8	14.4	1.4	3.3	x	x
COc1cc(S(=O)(=O)NCc2ccc3c(c2)OCO3)ccc1Cl	-6.6	-10.2	0.3	7.8	7.4	2.4	x	x
CCOc1ccccc1OCc1nn2c(COc3ccccc3)nnc2s1	-14.6	-30.3	-1.2	11.9	10.9	-2.5	x	x
